Compound activity (PubChem BioAssay)
Only a selection was taken, and hits are over-represented in it overall.
Ecoli tolC = blocks growth of E. coli BW25113 tolC mutant; OD615; growth inhibition, % at 10 µM (by protocol); 65,000 compounds, 2.2% hits; AID 573;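 active = growth inhibition at or above a cutoff equal to the mean over every tested compound plus 3 SD, cut at about 60% in these data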;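 also: growth measured after 20 h incubation at 37 °C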
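Assay system: tolC-deleted E. coli BW25113. Medium: kanamycin-containing LB broth (50 µg/mL). Dosing: 10 µM final, single dose. Timing: bacterial growth with compound for 20 h at 37 °C. Detection: A615 absorbance measurement. Read-out basis: growth inhibition in percent.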
BAP1 block = human BAP1 deubiquitinase inhibition. calls only at 20 µM. Q92560. 72,000 compounds, 0.48% hits. recombinant BAP1, Ub-AMC hydrolysis fluorescence kinetic; stronger effect = lower value;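 active = activity remaining at or below 50% of control, provided the compound also passes the data quality filters; inactive = the rest, including low values that fail the filters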;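 also: 100% = DMSO wells rate and 0% = substrate alone blank rate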
WNV NS2B-NS3 inh = blocks West Nile virus NS2B-NS3 protease activity; P06935; 65,000 compounds, 0.18% hits; z-score (concentration not given with the values); WNV NS2B-NS3 protease, fluorogenic substrate Ex360/Em465; stronger effect = lower value; in the data active = z-score below about -3
E coli WT exp = E. coli BW25113 growth inhibition, expanded screen; OD600 absorbance; growth inhibition, % at 100 µM; 98,000 compounds, 0.15% hits; AID 710;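 active = growth inhibition above about 50% at one test dose, limit read from the data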;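 also: growth measured after 20 h incubation at 37 °C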
TNAP act mid DEA = human TNAP activation, intermediate phosphate acceptor | P05186 | purified TNAP, CDP-star luminescence, 100 mM DEA, 30 min; stronger effect = higher value; scale: 0 levamisole-inhibited, 1 vehicle-only enzyme | activation factor at 20 µM | 64,000 tested, under 10 active | AID 813;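 active = activation factor of at least 2 at 20 µM, relative to controls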
Target sequence (P05186 whole entry, looked up): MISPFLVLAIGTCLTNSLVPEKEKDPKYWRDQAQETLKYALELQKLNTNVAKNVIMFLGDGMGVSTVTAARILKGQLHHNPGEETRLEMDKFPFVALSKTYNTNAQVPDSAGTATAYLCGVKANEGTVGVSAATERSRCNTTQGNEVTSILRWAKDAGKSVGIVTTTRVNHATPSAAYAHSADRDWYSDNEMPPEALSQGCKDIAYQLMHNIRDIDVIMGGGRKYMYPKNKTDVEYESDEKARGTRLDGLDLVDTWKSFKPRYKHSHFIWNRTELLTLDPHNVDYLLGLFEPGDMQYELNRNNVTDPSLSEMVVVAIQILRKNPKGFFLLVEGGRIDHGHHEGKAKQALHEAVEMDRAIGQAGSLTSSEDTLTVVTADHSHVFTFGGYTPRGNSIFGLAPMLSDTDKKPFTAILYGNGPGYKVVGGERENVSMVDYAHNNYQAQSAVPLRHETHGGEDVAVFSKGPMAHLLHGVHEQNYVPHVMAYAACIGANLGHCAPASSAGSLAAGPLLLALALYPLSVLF
* marks the source's active call; other numbers are inactive results; i = inactive; · = not tested or not shown; + = active, no number.

SMILES	Ecoli tolC	BAP1 block	WNV NS2B-NS3 inh	E coli WT exp	TNAP act mid DEA
CSc1nc(C)cc(Oc2ccc(OCCOc3ccccc3)nn2)n1	·	·	·	-3	·
O=C(O)CCC(=O)Nc1nnc(C(F)(F)F)s1	4	i	-0.24	5	0.9
Cc1c(C(=O)N2CCc3ccccc3C2)sc2nc(-c3ccccc3)cn12	67*	i	0.93	-14	·
COc1cccc(OC)c1C(=O)Nc1ccc(-c2nc3ccccc3[nH]2)cc1	·	i	·	·	·
CCCCN(C)S(=O)(=O)c1ccc(C(=O)Nc2nnc(-c3cccs3)o2)cc1	100*	i	0.75	1	0.9
Cc1ccc(C(C)C)c(Oc2nnnn2-c2ccccc2)c1	92*	i	0.92	8	1.1
O=C(Nc1cccc(OC(F)(F)F)c1)c1ccc(Br)o1	23	i	1.7	20	2.3*
Cn1c(=O)n(CCc2ccccc2)c(=O)c2c1nc1n2CCCN1Cc1ccccc1	26	i	-0.61	-16	1
O=C(Cc1ccccc1)NC(c1ccccc1Cl)c1ccc2cccnc2c1O (configuration not stated)	·	i	·	·	·
O=C(C[n+]1cccc(NC(=O)c2ccccc2)c1)c1ccc(NC(=O)c2ccccc2)cc1	·	·	·	62*	·
CCOc1ccc(NS(=O)(=O)c2ccc3[nH]cc(C(=O)NC(C)CC)c(=O)c3c2)cc1 (configuration not stated)	100*	i	-1.4	-1	0.9
CCn1c(=N)n(CC(=O)c2ccc([N+](=O)[O-])cc2)c2ccccc21	·	i	·	·	·
COC(=O)CSc1nc2sc3c(c2c(=O)n1-c1ccccc1)CCN(C)C3	-7	i	-0.87	0	1.1
COc1ccc(C(=O)n2c(-c3ccco3)nc3ccccc32)cc1	64*	i	-0.56	-6	0.9
COc1ccc(C(C)=O)cc1CSc1nnc(-c2ccccc2O)n1-c1ccccc1	·	·	·	0	·
COC(=O)c1ccc(C(=O)OC)c(NC(=O)COc2ccccc2OC)c1	-5	·	-0.8	0	0.9
CCSc1ccc(-c2ccc(SCC)cc2)cc1	·	i	·	·	·
Cc1ccc2c3c1C1(C(=O)N3C(C)(C)CC2C)C(C#N)=C(N)Oc2cc(O)ccc21 (configuration not stated)	97*	i	0.07	-3	1
COc1cc(C2CC(=O)Nc3c2ccc2ccccc32)ccc1OC(=O)c1ccc(Cl)cc1 (configuration not stated)	·	i	·	·	·
CCCn1c(NCCCO)nc2c1c(=O)[nH]c(=O)n2C	·	i	·	·	·
CCOc1ccc(NS(=O)(=O)c2ccc(OCC(=O)N3CCCC3)cc2)cc1	-4	i	-0.34	-4	0.9
CCCN(CCC)S(=O)(=O)c1ccc(C(=O)Nc2nnc(CSC)o2)cc1	99*	i	1.6	6	1
C=CCNc1nc2ccccc2nc1NS(=O)(=O)c1cccs1	30	i	0.35	7	0.9
CCCCCCCCCCCCCCCCCCOC[C@H](COP(=O)([O-])OCC[N+](C)(C)C)OC	·	i	·	·	·
Cc1cccc(/C=N\NC(=O)c2sccc2-n2cccc2)c1	·	·	·	5	·
SMILES	Ecoli tolC	BAP1 block	WNV NS2B-NS3 inh	E coli WT exp	TNAP act mid DEA
O=C(CN1CCN(c2cccc(C(F)(F)F)c2)CC1)Nc1cccc(C(F)(F)F)c1	·	·	·	-3	·
CCOC(=O)c1csc(Nc2nc3ccc(F)cc3s2)n1	88*	i	-0.7	-2	1
c1ccc(-c2nnc(-c3ccccn3)nc2NC2CCCCC2)cc1	·	·	·	100*	·
O=C(NCCc1ccccc1)c1cc2sccc2n1Cc1ccccc1	·	·	·	-15	·
CCOc1cc(CNCCO)cc(Br)c1OCc1ccc(Cl)cc1Cl	·	·	·	80*	·
O=C(c1c(O)c2ccccc2oc1=O)C1CCCCC1	·	·	·	-5	·
CCCCCn1c(-c2ccco2)nc2nc3ccccc3nc21	77*	i	4.8	6	0.8
O=S(=O)(c1ccccc1)N1CCN(Cc2ccccc2C(F)(F)F)CC1	64*	i	0.01	-4	0.9
CCC(=O)N1CCc2cc(Br)cc(S(=O)(=O)CC(=O)OC)c21	-3	i	-4.8*	-13	0.9
COc1ccc(CCNC(=O)c2cc3sc(Cl)cc3n2C)cc1OC	63*	i	0.4	0	0.8
Cc1noc(C)c1C(=O)Nc1sc(C)c(-c2ccccc2)c1C#N	97*	i	-0.68	-4	1
COC(=O)c1cc(OC)c(OC)cc1NC(=O)CSc1ccccc1	·	·	·	-1	·
Brc1ccc(-c2nc(-c3ccccc3)no2)o1	98*	i	-0.08	7	0.9
COCCn1cnnc1SCC(=O)c1ccc(S(=O)(=O)N2CCCC2)cc1	0	·	1.8	-1	1
COc1ccccc1C(CC(N)=O)c1ccco1 (configuration not stated)	·	·	·	-1	·
NC(=O)c1c(NC(NC(=O)c2ccco2)C(=O)c2ccc(Cl)cc2)sc2c1CCCC2 (configuration not stated)	·	·	·	-5	·
O=c1c2ccccc2sn1-c1ccc(S(=O)(=O)N2CCCC2)cc1	-5	i	0.17	-3	0.9
COC(=O)c1cn(NC(=O)c2ccc(OC)c(OC)c2)c(=O)c2ccccc12	·	·	·	-4	·
CCOc1ccccc1N1CCN(C(=O)C(F)(F)F)CC1	·	·	·	11	·
O=C(c1cccs1)N1CCN(C(=O)c2ccco2)c2ccccc2C1	1	i	-4.8*	-9	0.9
COc1ccc(NC(=O)c2ccc(NS(=O)(=O)c3c(C)noc3C)cc2)cc1OC	-5	i	0.78	0	1
CCn1cc(C(=O)O)c(=O)c2cc3c(cc21)OCO3	100*	i	1.7	·	·
CCN(CC)S(=O)(=O)c1ccc(C(=O)Nc2ncn(Cc3ccccc3)n2)cc1	11	i	2.2	-1	1
O=c1c2ccccc2sn1-c1ccccc1	·	·	·	100*	·
CCOc1cccc(C(=O)Nc2ccc3oc(Cc4ccc(Cl)cc4)nc3c2)c1	·	·	·	-7	·
Cc1cc(N2CCN(c3ccccc3)CC2)nc(-n2nc(C)cc2C)n1	71*	i	0.27	5	0.9
Cc1ccc2oc(-c3cc(NC(=O)c4cccnc4)ccc3O)nc2c1	·	i	·	·	·
COCCCN(C(C)=O)c1nc(-c2ccc(OC)cc2)cs1	5	i	0.13	2	0.8
Cc1ccc(Cl)cc1N1CCN(C(=O)c2ccc(NS(=O)(=O)c3c(C)noc3C)cc2)CC1	71*	i	-0.16	-19	0.9
